Results as given in PubChem BioAssay AID588713 (Southern Research Specialized Biocontainment Screening …, 2011).
Calls of active or inactive are those of the source.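 Rule for the calls: active = log virus titer change below -1, over tenfold drop in progeny titer versus untreated infected control; inactive = the rest.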

tested on: HEp-2 cells, RSV plaque reduction, virus titer; assay: antiviral effect on respiratory syncytial virus yield – cell-based, plaque reduction, set 4 (AID 588713); details: at 10 µM; hits give low values
Method in brief: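 Assay system: RSV-infected HEp-2 cells | Also added: RSV Long, MOI 0.1 | Dosing: Test compound with 0.5% DMSO final | Schedule: 48 h compound exposure after 2 h infection, 37 °C | Technique: Plaque titration on fresh HEp-2 under 1% Avicel, 6 days, neutral red stain | Evaluation: Progeny virus titer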

`O=C(O)c1ccc(Cn2c(=O)n(Cc3ccc(C(=O)NCC4COC4)cc3)c(=O)c3ccccc32)cc1` was tested, and the log virus titer change was 0.68 (inactive).

Compared with `CC(C)c1ccc(Cn2c(=O)n(Cc3ccc(C(=O)NCc4ccco4)cc3)c(=O)c3ccccc32)cc1`, `CN(C)c1ccc(Cn2c(=O)n(Cc3ccc(C(=O)NCC4COC4)cc3)c(=O)c3ccccc32)cc1` is lower in log virus titer change: -2.83 for the first, less than -6.18 for the second.

`COCCCNC(=O)c1ccc(Cn2c(=O)c3ccccc3n(Cc3ccc([N+](=O)[O-])cc3)c2=O)cc1` was tested, and the log virus titer change was less than -6.18.
